ChEMBL document CHEMBL1156938, “Synthesis and in vitro biological evaluation of carbonyl group-containing inhibitors of vesicular acetylcholine transporter” (J Med Chem, 2010)

Assays:
[1] = Displacement of [3H]DTG from sigma 2 receptor in rat liver membrane homogenates after 2 hrs by liquid scintillation counting; assay type: cell membranes
Outline: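 Rat liver membranes (~300 μg protein) with ~5 nM [3H]DTG plus 1 μM (+)-pentazocine to mask σ1 sites, 2 h at room temperature. Compounds were diluted in pH 7.4 Tris-HCl/NaCl/EDTA buffer. Nonspecific binding taken with 10 μM haloperidol, then filtration and scintillation counting. IC50 from one-site regression. Ki by Cheng-Prusoff (Kd 30.73 nM), mean ± SEM.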

[2] = biological target: Sigma non-opioid intracellular receptor 1 (Cavia porcellus, UniProt Q60492); assay: Displacement of [3H](+)-pentazocine from sigma 1 receptor in guinea pig brain membrane homogenates after 90 mins by liquid scintillation counting; assay type: cell membranes
Sigma non-opioid intracellular receptor 1, sequence (Q60492 whole entry): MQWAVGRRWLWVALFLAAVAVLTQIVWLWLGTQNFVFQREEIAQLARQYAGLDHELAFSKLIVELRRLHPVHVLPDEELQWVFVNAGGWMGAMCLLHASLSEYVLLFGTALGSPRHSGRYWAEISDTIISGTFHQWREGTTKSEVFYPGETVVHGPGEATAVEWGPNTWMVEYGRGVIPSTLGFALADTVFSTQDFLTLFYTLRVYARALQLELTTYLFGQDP
Outline: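 Compounds dissolved in DMF, DMSO or ethanol, then diluted in 50 mM Tris-HCl, 150 mM NaCl, 100 mM EDTA, pH 7.4. Guinea pig brain membranes (~300 μg protein) with ~5 nM [3H](+)-pentazocine, 90 min at room temperature. Nonspecific binding taken with 10 μM haloperidol. Filtered and counted. IC50 from one-site nonlinear fit. Ki by Cheng-Prusoff (Kd 7.89 nM), mean ± SEM.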

[3] = Selectivity ratio of Ki for sigma 1 receptor in guinea pig brain membrane homogenates to Ki for VAChT in Torpedo californica cholinergic synaptic vesicles; assay type: cell membranes
Outline: (§1)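 Index calculated as Ki(σ1 or σ2)/Ki(VAChT). […] Averaged data were fit to a rectangular hyperbola, and each compound was assayed independently at least twice. σ Ki values come from the radioligand binding assays in guinea pig brain (σ1) and rat liver (σ2) membranes.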

[4] = biological target: T1, Vesicular acetylcholine transporter (Torpedo californica, UniProt P81721); assay: Displacement of [3H]vesamicol from VAChT in Torpedo californica cholinergic synaptic vesicles; parameters: species or system Tetronarce californica
T1 sequence (P81721 whole entry): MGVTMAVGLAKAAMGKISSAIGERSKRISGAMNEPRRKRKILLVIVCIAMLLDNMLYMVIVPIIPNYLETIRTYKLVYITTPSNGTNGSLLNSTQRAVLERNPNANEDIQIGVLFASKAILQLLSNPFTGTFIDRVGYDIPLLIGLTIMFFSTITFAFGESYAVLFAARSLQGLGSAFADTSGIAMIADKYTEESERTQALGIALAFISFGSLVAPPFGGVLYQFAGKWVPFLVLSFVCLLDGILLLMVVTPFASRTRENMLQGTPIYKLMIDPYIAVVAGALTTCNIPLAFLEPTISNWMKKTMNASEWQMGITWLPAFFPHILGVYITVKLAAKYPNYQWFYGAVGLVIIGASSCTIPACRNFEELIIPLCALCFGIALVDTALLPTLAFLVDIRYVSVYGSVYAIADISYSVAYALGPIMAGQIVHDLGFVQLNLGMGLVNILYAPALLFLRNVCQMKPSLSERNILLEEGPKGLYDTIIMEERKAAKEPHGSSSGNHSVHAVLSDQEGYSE
Outline: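 Compounds tested as hydrochlorides. Averaged data fit by regression to a rectangular hyperbola to give Ki. Each compound assayed independently at least two times; Ki reported as mean ± SEM from at least three experiments.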

[5] = Selectivity ratio of for sigma 2 receptor in rat liver membrane homogenates to Ki for VAChT in Torpedo californica cholinergic synaptic vesicles; assay type: cell membranes; outline: as §1

Compound	Ki [1] [nM]	Ki [2] [nM]	Ratio Ki [3]	Ki [4] [nM]	Ratio Ki [5]
O=C(C1CCN([C@@H]2Cc3ccccc3C[C@H]2O)CC1)N1CCN(Cc2ccccc2)CC1 (relative stereo)	> 1000	118	56.8	2.08	–
O=C(C1CCN([C@@H]2Cc3ccccc3C[C@H]2O)CC1)N1CCC(Cc2ccccc2)CC1 (relative stereo)	> 1000	19.9	8.3	2.4	–
Nc1cccc2c1C[C@@H](N1CCC(C(=O)c3ccc(Br)s3)CC1)[C@H](O)C2	> 1000	> 1000	–	0.41	–
O=C(c1ccc(F)cc1)C1(c2ccccc2)CCN([C@@H]2Cc3ccccc3C[C@H]2O)CC1	–	–	–	1.83	–
O=C(c1ccc(I)s1)C1CCN([C@@H]2CCCC[C@H]2O)CC1	48.9	9.39	0.02	560	0.1
O=C(c1cccs1)C1CCN([C@@H]2Cc3ccccc3C[C@H]2O)CC1 (relative stereo)	–	–	–	5	–
Nc1cccc2c1C[C@@H](N1CCC(C(=O)c3ccc(F)cc3)CC1)[C@H](O)C2	> 1000	> 1000	–	2.4	–
O=C(Cc1ccccc1)C1(c2ccccc2)CCN([C@@H]2Cc3ccccc3C[C@H]2O)CC1 (relative stereo)	–	–	–	1.38	–
O=C(C1CCN([C@@H]2Cc3ccccc3C[C@H]2O)CC1)N1CCCCC1 (relative stereo)	> 1000	> 1000	–	31	–
O[C@@H]1CCCC[C@H]1N1CCC(c2ccccc2)CC1 [VESAMICOL]	34.5	–	–	–	–
Nc1cccc2c1C[C@@H](O)[C@H](N1CCC(C(=O)c3cccs3)CC1)C2	> 1000	> 1000	–	134	–
O=C(c1ccc(F)cc1)C1CCN([C@@H]2CCCC[C@H]2O)CC1	113	303	0.7	423	0.3
Nc1cccc2c1C[C@@H](O)[C@H](N1CCC(C(=O)c3ccc(F)cc3)CC1)C2	353	497	65.4	7.6	46.4
Nc1cccc2c1C[C@@H](O)[C@H](N1CCC(C(=O)N3CCCCC3)CC1)C2	–	–	–	447	–
O=C(C1CCN([C@@H]2Cc3ccccc3C[C@H]2O)CC1)N1CCC(c2ccccc2)CC1 (relative stereo)	> 1000	50.2	24.3	2.07	–
Nc1cccc2c1C[C@@H](N1CCC(C(=O)c3cccs3)CC1)[C@H](O)C2	> 1000	> 1000	–	4.9	–
O=C(c1ccc(Br)cc1)C1CCN([C@@H]2CCCC[C@H]2O)CC1	30.1	15.9	0.3	51.4	0.6
O=C(c1ccccc1)C1(c2ccccc2)CCN([C@@H]2CCCC[C@H]2O)CC1	–	–	–	68.5	–
CCOC(=O)C1CCN([C@@H]2Cc3ccccc3C[C@H]2O)CC1 (relative stereo)	> 1000	> 1000	–	68.5	–
O=C(c1ccc(Br)s1)C1CCN([C@@H]2CCCC[C@H]2O)CC1	35.7	29.5	0.6	46.8	0.8
O=C(c1ccc(I)s1)C1CCN([C@@H]2Cc3ccccc3C[C@H]2O)CC1 (relative stereo)	344	194	294	0.66	522
Nc1cccc2c1C[C@@H](N1CCC(C(=O)N3CCCCC3)CC1)[C@H](O)C2	–	–	–	89.5	–
O=C(c1cccs1)C1CCN([C@@H]2CCCC[C@H]2O)CC1	–	–	–	763	–
Nc1cccc2c1C[C@@H](N1CCC(C(=O)c3ccc(Br)cc3)CC1)[C@H](O)C2	> 1000	395	746	0.53	> 1890
O=C(c1ccc(Br)s1)C1CCN([C@@H]2Cc3ccccc3C[C@H]2O)CC1 (relative stereo)	72	129	239	0.54	133
O=C(c1ccccc1)C1(c2ccccc2)CCN([C@@H]2Cc3ccccc3C[C@H]2O)CC1 (relative stereo)	–	–	–	1.64	–
O=C(c1ccccc1)C1CCN([C@@H]2CCCC[C@H]2O)CC1	341	281	0.4	650	0.5
Nc1cccc2c1C[C@@H](O)[C@H](N1CCC(C(=O)c3ccc(Br)s3)CC1)C2	121	483	16.4	29.4	4.1
